Test: Inhibition of ERK phosphorylation in human MDA-MB-231 cells after 1 hr
Format: cell-based
Procedure, shortened: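 MDA-MB-231 cells (25,000/well) grown 24 h, serum-starved 6 h, then exposed to compound 1 h (screen at 10 μM, n=3; dose-response for IC50). Cells fixed in 3.7% formaldehyde, permeabilized with 0.1% Triton X, immunostained with phospho-p44/p42 MAPK (T202/Y204) antibody plus anti-rabbit IgG secondary; TMB colour read by absorbance.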

Row | Compound | IC50 (Homo sapiens, MDA-MB-231, 1 h) | IC50
1 | O=S(=O)(NC1CCc2c([nH]c3ccccc23)C1)c1ccc(F)cc1 (stereo unspecified) | 7.5 µM | 
2 | CNC(=O)c1cc(Oc2ccc(NC(=O)Nc3ccc(Cl)c(C(F)(F)F)c3)cc2)ccn1 [SORAFENIB] | 0.063 µM | 
3 | CC1CCC(NC2CCc3c([nH]c4ccccc34)C2)C1 (stereo unspecified) | > 30 µM | 
4 | O=C(NC1CCc2c([nH]c3ccccc23)C1)c1cccc(F)c1 (stereo unspecified) | 8.1 µM | 
5 | O=C(NC1CCc2c([nH]c3ccccc23)C1)c1ccccc1F (stereo unspecified) | 29.7 µM | 
6 | Cc1ccc(CNC2CCc3c(n(C)c4ccccc34)C2)cc1 (stereo unspecified) | 4.4 µM | 
7 | c1ccc2c3c([nH]c2c1)CC(NC1CCCCC1)CC3 (stereo unspecified) | 7 µM | 
8 | O=S(=O)(NC1CCCc2c1[nH]c1ccccc21)c1cccnc1 (stereo unspecified) | > 100 µM | 
9 | Cc1ccc(CNC2CCc3c([nH]c4ccc(C)cc34)C2)cc1 (stereo unspecified) | 4.6 µM | 
10 | N#Cc1ccc(S(=O)(=O)NC2CCCc3c2[nH]c2ccccc32)cc1 (stereo unspecified) | > 100 µM | 
11 | O=S(=O)(NC1CCc2c([nH]c3ccccc23)C1)c1cccnc1 (stereo unspecified) | 69.9 µM | 

Other lines, results leading:

Row | IC50 (Homo sapiens, MDA-MB-231, 1 h) | IC50 | Compound
12 | 5.52 µM |  | CC1CCC(NC2CCCc3c2[nH]c2ccc([N+](=O)[O-])cc32)C1 (stereo unspecified)
13 | 7 µM |  | N#Cc1ccc(S(=O)(=O)NC2CCc3c([nH]c4ccccc34)C2)cc1 (stereo unspecified)
14 |  | 30 µM | c1ccc2c3c([nH]c2c1)C(NC1CCCC1)CCC3 (stereo unspecified) [listing 1 of 2 here]
15 | 3.62 µM |  | Cc1ccc(CNC2CCc3c([nH]c4ccccc34)C2)cc1 (stereo unspecified)
16 | > 100 µM |  | c1ccc2c3c([nH]c2c1)CC(NC1CCOCC1)CC3 (stereo unspecified)
17 | 3 µM |  | CC1CCC(NC2CCCc3c2[nH]c2ccccc32)C1 (stereo unspecified)
18 | 5.5 µM |  | Cc1ccc2[nH]c3c(c2c1)CCC(NCc1ccccc1)C3 (stereo unspecified)
19 | 9 µM |  | COc1cccc(C(=O)NC2CCc3c([nH]c4ccccc34)C2)c1 (stereo unspecified)
20 | 6.11 µM |  | c1ccc(CNC2CCc3c([nH]c4ccccc34)C2)cc1 (stereo unspecified)
21 | 9 µM |  | c1ccc2c3c([nH]c2c1)C(NC1CCCCC1)CCC3 (stereo unspecified)
22 |  | 5.5 µM | Cc1ccc2[nH]c3c(c2c1)CCC(NC1CCC(C)C1)C3 (stereo unspecified) [listing 1 of 2 here]
23 | 21 µM |  | c1ccc2c3c([nH]c2c1)C(NC1CCCC1)CCC3 (stereo unspecified) [listing 2 of 2 here]
24 | 6 µM |  | Cc1ccc2[nH]c3c(c2c1)CCC(NC1CCC(C)C1)C3 (stereo unspecified) [listing 2 of 2 here]
25 | 21 µM |  | c1ccc2c3c([nH]c2c1)CC(NC1CCCC1)CC3 (stereo unspecified)
26 | > 100 µM |  | O=S(=O)(NC1CCCc2c1[nH]c1ccccc21)c1ccc(F)cc1 (stereo unspecified)

Source: ChEMBL document CHEMBL4033649, “Discovery of tetrahydrocarbazoles as dual pERK and pRb inhibitors” (Eur J Med Chem, 2017)
